# Measured values from ChEMBL document CHEMBL1157145, “Cytotoxic activity of proflavine diureas: synthesis, antitumor, evaluation and DNA binding properties of 1',1''-(acridin-3,6-diyl)-3',3''-dialkyldiureas” (Bioorg Med Chem, 2008).
# Calls of active or inactive are those of the source. The rule behind the calls is not given here.
# Assays:
# [1] = test system: HCT-116; experiment: Cell cycle arrest in human HCT116 cells assessed as accumulation at G2/M phase at 4.80 uM after 48 hrs; assay type: functional
# Method in brief: (§1)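 Cells seeded at 8 · 10^5 per 60 mm dish, allowed to settle 24 h (37 °C, 5% CO2), then exposed to the drug for 24 or 48 h. Adherent plus floating cells (5 · 10^5) were fixed in cold 70% ethanol at −20 °C overnight, treated with RNase A (100 µg/mL) and stained with propidium iodide (20 µg/mL) in Vindelov's solution for 30 min at RT. Flow cytometry used 488 nm excitation, FL-2 at 585 ± 21 nm, and histograms were modelled for G0/G1, S and G2/M fractions.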
# [2] = test system: HeLa; experiment: Induction of apoptosis in human HeLa cells at 3.50 uM after 48 hrs; assay type: functional
# Method in brief: (§2)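 After 24 or 48 h of drug exposure, all cells were collected, combining trypsinised adherent cells with floating cells from the medium. Cells (1 × 10^6) were fixed in cold 70% ethanol overnight at −20 °C and stained with DAPI (10 µg/mL) for 30 min in the dark at RT. Under fluorescence microscopy, 300 cells per sample were scored, with condensed or fragmented nuclei counted as apoptotic.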
# [3] = test system: HCT-116; experiment: Induction of DNA fragmentation in human HCT116 cells after 48 hrs; assay type: functional, cell-based
# Method in brief: (§3)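 HCT-116 cells were treated for 24 or 48 h. Adherent and floating cells (5 × 10^5) were pooled, fixed in cold 70% ethanol and held overnight at −20 °C. Samples were treated with RNase A (100 µg/mL) and stained with propidium iodide (20 µg/mL) in Vindelov's solution for 30 min at RT. Flow cytometry used 488 nm excitation with emission at 585 nm. Subdiploid (subG0/G1) particles were scored on a logarithmic scale, with debris gated out on FSC × SSC.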
# [4] = test system: HCT-116; experiment: Induction of apoptosis in human HCT116 cells at 4.80 uM after 48 hrs; assay type: functional; method in brief: as §2
# [5] = test system: HeLa; experiment: Antiproliferative activity against human HeLa cells assessed as increase of floating cells in total cell population at 3.50 uM after 48 hrs; assay type: functional
# Method in brief: (§4)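 Cells seeded (8 · 10^5 per 60 mm dish), allowed to settle 24 h at 37 °C, 5% CO2, then treated with a single concentration for 24 or 48 h. Adherent and floating cells counted by Coulter counter. Total cell number given as % of untreated control; floating cells as % of total cell number.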
# [6] = test system: HeLa; experiment: Cell cycle arrest in human HeLa cells assessed as accumulation at G2/M phase at 3.50 uM after 24 hrs; assay type: functional; method in brief: as §1
# [7] = test system: HCT-116; experiment: Antiproliferative activity against human HCT116 cells assessed as decrease in total cell population at 4.80 uM after 24 hrs; assay type: functional; set-up: scale not given: the % may be the effect or the level left; method in brief: as §4
# [8] = test system: HCT-116; experiment: (§5) Cell cycle arrest in human HCT116 cells assessed as accumulation at G0/G1 phase at 4.80 uM after 48 hrs; assay type: functional
# Method in brief: (§6)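 Adherent plus floating cells (5 · 10^5) collected 24 or 48 h after treatment, fixed in cold 70% ethanol at −20 °C overnight, washed in PBS. RNase A (100 µg/mL) and propidium iodide (20 µg/mL) in Vindelov's solution, 30 min at RT. Flow cytometry with 488 nm excitation, emission 585 ± 21 nm; % cells per cycle phase from DNA content histograms.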
# [9] = test system: HeLa; experiment: Antiproliferative activity against human HeLa cells assessed as decrease in total cell population at 3.50 uM after 48 hrs; assay type: functional; set-up: scale not given: the % may be the effect or the level left; method in brief: as §4
# [10] = test system: HCT-116; experiment: as §5; assay type: functional; method in brief: as §6; remark: listed apart in the source
# [11] = test system: HCT-116; experiment: Induction of apoptosis in human HCT116 cells at 4.80 uM after 24 hrs; assay type: functional; method in brief: as §2
# [12] = test system: HCT-116; experiment: Induction of DNA fragmentation in human HCT116 cells after 24 hrs; assay type: functional, cell-based; method in brief: as §3
# [13] = test system: HCT-116; experiment: Cell cycle arrest in human HCT116 cells assessed as accumulation at S phase at 4.80 uM after 48 hrs; assay type: functional; method in brief: as §1
# [14] = test system: HeLa; experiment: Induction of apoptosis in human HeLa cells at 3.50 uM after 24 hrs; assay type: functional; method in brief: as §2
# [15] = test system: HeLa; experiment: Cell cycle arrest in human HeLa cells assessed as accumulation at G0/G1 phase at 3.50 uM after 24 hrs; assay type: functional; method in brief: as §1
# [16] = test system: HCT-116; experiment: Antiproliferative activity against human HCT116 cells assessed as decrease in total cell population at 4.80 uM after 48 hrs; assay type: functional; set-up: scale not given: the % may be the effect or the level left; method in brief: as §4
# [17] = test system: HeLa; experiment: Cell cycle arrest in human HeLa cells assessed as accumulation at S phase at 3.50 uM after 48 hrs; assay type: functional; method in brief: as §1
# [18] = test system: HCT-116; experiment: Cytotoxicity against human HCT116 cells after 48 hrs by MTT assay; assay type: functional, cell-based; details: HCT-116, 48 h
# [19] = test system: HCT-116; experiment: Antiproliferative activity against human HCT116 cells assessed as increase of floating cells in total cell population at 4.80 uM after 24 hrs; assay type: functional; method in brief: as §4
# [20] = test system: HeLa; experiment: Cell cycle arrest in human HeLa cells assessed as accumulation at S phase at 3.50 uM after 24 hrs; assay type: functional; method in brief: as §1
# [21] = test system: HeLa; experiment: Cell cycle arrest in human HeLa cells assessed as accumulation at G0/G1 phase at 3.50 uM after 48 hrs; assay type: functional; method in brief: as §1
# [22] = test system: DNA; experiment: Binding affinity to calf thymus DNA at 4 uM by fluorescence spectrophotometric titration; assay type: nucleic-acid assay; details: Bos taurus
# Method in brief: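 ctDNA sonicated in TE buffer, concentration taken from A260 and given in base pairs. Compound (4 µM) in 0.01 M Tris, pH 7.4, 25 °C titrated with ctDNA (0–55 µM bp) until spectra stopped changing. Excitation 424 nm, slit widths 10 nm; binding constant derived from the change in emission.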
# [23] = test system: HCT-116; experiment: Antiproliferative activity against human HCT116 cells assessed as increase of floating cells in total cell population at 4.80 uM after 48 hrs; assay type: functional; method in brief: as §4
# [24] = test system: HeLa; experiment: Cell cycle arrest in human HeLa cells assessed as accumulation at G2/M phase at 3.50 uM after 48 hrs; assay type: functional; method in brief: as §1
# [25] = test system: HCT-116; experiment: Cytotoxicity against human HCT116 cells after 72 hrs by MTT assay; assay type: functional, cell-based; details: Homo sapiens, HCT-116, 72 h
# [26] = test system: HeLa; experiment: Antiproliferative activity against human HeLa cells assessed as decrease in total cell population at 3.50 uM after 24 hrs; assay type: functional; set-up: scale not given: the % may be the effect or the level left; method in brief: as §4
# [27] = test system: HeLa; experiment: Antiproliferative activity against human HeLa cells assessed as increase of floating cells in total cell population at 3.50 uM after 24 hrs; assay type: functional; method in brief: as §4
# [28] = test system: HeLa; experiment: Cytotoxicity against human HeLa cells after 72 hrs by MTT assay; assay type: functional, cell-based
# [29] = test system: DNA; experiment: Binding affinity to calf thymus DNA at 50 uM by circular dichroism spectrophotometric titration; assay type: nucleic-acid assay; details: Bos taurus
# [30] = test system: HeLa; experiment: Cytotoxicity against human HeLa cells after 48 hrs by MTT assay; assay type: functional, cell-based
# [31] = in the assay text read “after 24 hrs” for “after 48 hrs”
smiles,measurement,setting,value
CCCCCCNC(=O)Nc1ccc2cc3ccc(NC(=O)NCCCCCC)cc3nc2c1.Cl,Activity,[1],41.06%
same,Activity,[1]; [31],45.1%
same,Activity,[2],1%
same,Activity,[3],Active
same,Activity,[4],12.67%
same,Activity,[5],4.41%
same,Activity,[6],13.24%
same,Activity,[7],48.1%
same,Activity,[8],36%
same,Activity,[9],91.16%
same,Activity,[10],35.98%
same,Activity,[11],5.67%
same,Activity,[12],Active
same,Activity,[13],22.97%
same,Activity,[13]; [31],21.38%
same,Activity,[14],0.75%
same,Activity,[15],59.69%
same,Activity,[16],19.84%
same,Activity,[17],21.55%
same,IC50,[18],4.76 µM
same,Activity,[19],77.94%
same,Activity,[20],27.08%
same,Activity,[21],66.57%
same,K,[22],0.9 ×10⁵ /M
same,Activity,[23],88.55%
same,Activity,[24],11.88%
same,IC50,[25],3.09 µM
same,Activity,[26],87.42%
same,Activity,[27],4.21%
same,IC50,[28],3.7 µM
same,Activity,[29],Active
same,IC50,[30],3.49 µM
